Experimental data reported in ChEMBL document CHEMBL1124186, “Synthesis and evaluation of tylosin-related macrolides modified at the aldehyde function: a new series of orally effective antibiotics” (1988).
In brackets after ≈: the same amount, converted by molar mass.

Key:
Streptococcus pyogenes [1] = test: In vivo effective dose against experimental infections in rodent caused by Streptococcus pyogenes C203 when administered sc; type: functional
Streptococcus pyogenes [2] = test: Effective dose against Streptococcus pyogenes C203 when administered orally; type: functional; settings: po
Summary of the method: (§1)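 Mouse protection test: infected mice were dosed twice, at 1 and 5 h postinfection, either subcutaneously or orally. […] The result is expressed as ED50 in mg/kg × 2.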

Streptococcus pyogenes [3] = test: Antimicrobial activity against Streptococcus pyogenes C203; type: functional
Streptococcus pyogenes [4] = test: Effective dose against Streptococcus pyogenes C203 when administered sc; type: functional; summary of the method: as §1
Streptococcus pneumoniae = test: In vitro antimicrobial activity against Streptococcus pneumoniae; type: functional
Streptococcus pyogenes [5] = test: In vitro antimicrobial activity against Streptococcus pyogenes C203; type: functional
Enterococcus faecium = test: In vitro antimicrobial activity against Streptococcus faecium X66; type: functional, streptococcus fae-cium
Haemophilus influenzae = test: In vitro antimicrobial activity against Haemophilus influenzae.; type: functional
Staphylococcus aureus = test: In vitro antimicrobial activity against Staphylococcus aureus X1; type: functional
[6] = system: Staphylococcus epidermidis; test: In vitro antimicrobial activity against Staphylococcus epidermidis EPI1; type: functional
Streptococcus pyogenes [7] = test: In vivo effective dose against experimental infections in rodent caused by Streptococcus pyogenes C203 when administered orally; type: functional; settings: po

MIC (Streptococcus pyogenes [3]): 4 µg/mL (≈ 7.02 µM)
MIC (Streptococcus pneumoniae): 4 µg/mL (≈ 7.02 µM)
MIC (Streptococcus pyogenes [5]): 4 µg/mL (≈ 7.02 µM)
MIC (Enterococcus faecium): 4 µg/mL (≈ 7.02 µM)
MIC (Haemophilus influenzae): 4 µg/mL (≈ 7.02 µM)
MIC (Staphylococcus aureus): 4 µg/mL (≈ 7.02 µM)
MIC [6]: 2 µg/mL (≈ 3.51 µM)
SMILES: CC[C@H]1OC(=O)C[C@@H](O)[C@H](C)[C@@H](O[C@@H]2O[C@H](C)[C@@H](O)[C@H](N(C)C)[C@H]2O)[C@@H](C)C[C@@H](C)C(=O)/C=C/C(C)=C/[C@@H]1CO
ED50 (Streptococcus pyogenes [1]): > 30 mg/kg
ED50 (Streptococcus pyogenes [2]): 121 mg/kg
ED50 (Streptococcus pyogenes [4]): > 30 mg/kg
ED50 (Streptococcus pyogenes [7]): 121 mg/kg
